Laboratory results as given in ChEMBL document CHEMBL1145815, “SYNOPSIS: SYNthesize and OPtimize System in Silico” (J Med Chem, 2003).

What was measured:
MT4 = experiment: Logarithm of cytotoxic concentration that causes half of the cells to die in mock-infected MT-4 cell cultures; assay type: functional, Homo sapiens
Summary of the method: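 Mock-infected MT-4 cell cultures exposed to compound; viability read spectrophotometrically as mitochondrial dehydrogenase reduction of yellow MTT to blue formazan in metabolically active cells. CC50 taken as the concentration killing half the cells, run alongside HIV-infected cultures.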

[1] = Logarithm of inhibitory concentration against HIV-induced cytopathogenicity in MT-4 cell cultures; assay type: functional, cell-based; conditions: Human immunodeficiency virus 1, MT4
Summary of the method: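 Protection of MT-4 cell cultures against HIV-induced cytopathogenicity. Reduction of yellow MTT to blue formazan by mitochondrial dehydrogenases of metabolically active cells is read spectrophotometrically in HIV- and mock-infected cultures. IC50 is the concentration giving 50% protection against HIV-induced cytopathogenicity. CC50 is the concentration killing half the cells in mock-infected cultures.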

## CC(NCCc1cccs1)c1cc(C#N)ccc1O (centres undefined)
MT4
  pCC50: <4
[1]
  IC50: > 100 µM

## O=C1NCCCC1C(=O)NNC(=S)Nc1cc(Cl)cc(Cl)c1 (centres undefined)
MT4
  pCC50: 4.3
[1]
  IC50: > 50.1 µM

## COC(C/N=C(\S)Nc1c(Br)cc(Cl)cc1Br)OC
MT4
  pCC50: <4
[1]
  IC50: 25.1 µM

## CSc1cccnc1C(=O)NCc1ccc(N)cc1
MT4
  pCC50: <4
[1]
  IC50: 39.8 µM

## N#Cc1ccc(O)c(NC(=O)Nc2cccc(F)c2)c1
MT4
  pCC50: <4
[1]
  IC50: > 100 µM

## COc1cccc(CC/N=C(\S)Nc2ccc(C#N)cc2)c1
MT4
  pCC50: 4.3
[1]
  IC50: 1.58 µM

## NC(=O)N/N=C\c1cc(Cl)ccc1Nc1cccc(Cl)c1
MT4
  pCC50: <4
[1]
  IC50: 2.51 µM

## CC(Nc1ncccc1C(N)=O)c1cccc(Cl)c1 (centres undefined)
MT4
  pCC50: <4
[1]
  IC50: 12.6 µM

## CCCc1cc(O)nc(SCC(C)(C)c2ccccc2)n1
MT4
  pCC50: <4.3
[1]
  IC50: 15.8 µM

## S=C(NCc1ccc(Cl)c(Cl)c1)Nc1cccnc1
MT4
  pCC50: 4.4
[1]
  IC50: > 39.8 µM

## CC(C)n1c(O)nnc1Sc1cccc(C(F)(F)F)c1
MT4
  pCC50: <4
[1]
  IC50: 79.4 µM

## CC(C)(C)c1nc(COc2ccc(C(N)=O)c(O)c2)no1
MT4
  pCC50: <4
[1]
  IC50: > 100 µM

## O=C(N/N=C(\S)Nc1cc(Cl)cc(Cl)c1)c1ccccc1F
MT4
  pCC50: 5.1
[1]
  IC50: > 7.94 µM

## O=C(Cc1ccc(I)cc1)Nc1ncccc1O
MT4
  pCC50: <4
[1]
  IC50: > 100 µM

## NC(=O)N/N=C\c1ccccc1NCc1ccccn1
MT4
  pCC50: <4
[1]
  IC50: 6.31 µM

## Oc1cc(O)cc(CNc2cc(Cl)c(Cl)c(Cl)c2)c1
MT4
  pCC50: 4.3
[1]
  IC50: > 50.1 µM

## O=C(Nc1cccnc1)Nc1nc(Cl)ccc1Cl
MT4
  pCC50: <4
[1]
  IC50: 31.6 µM
